In ChEMBL document CHEMBL1151428, “Capability of 11 antipneumococcal antibiotics to select for resistance by multistep and single-step methodologies” (2007):

Tests used:
Format in all cases: functional
Streptococcus pneumoniae [1] = experiment: Antimicrobial activity against drug-resistant Streptococcus pneumoniae isolate 3009 after 50 passages by multi-step resistance selection technique
Method in brief: (§1)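 Daily serial passage in subinhibitory drug levels in 1 ml cation-adjusted Mueller-Hinton broth with 5% lysed horse blood; fresh broth for tigecycline. Each day, 10 μl were taken from the tube one to two dilutions below the MIC whose turbidity matched the growth control, and used to set the next MIC. […] MIC by macrodilution.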

Streptococcus pneumoniae [2] = experiment: Antimicrobial activity against drug-resistant Streptococcus pneumoniae isolate 1635 after 49 passages with clarithromycin measured after 10 antibiotic-free subculture by multi-step resistance selection technique
Streptococcus pneumoniae [3] = experiment: Antimicrobial activity against drug-resistant Streptococcus pneumoniae isolate 1077 after 49 passages with clindamycin measured after 10 antibiotic-free subculture by multi-step resistance selection technique
Streptococcus pneumoniae [4] = experiment: Antimicrobial activity against drug-resistant Streptococcus pneumoniae isolate 3665 after 38 passages with moxifloxacin measured after 10 antibiotic-free subculture by multi-step resistance selection technique
Streptococcus pneumoniae [5] = experiment: Antimicrobial activity against drug-resistant Streptococcus pneumoniae isolate 24 after 14 passages with Telithromycin measured after 10 antibiotic-free subculture by multi-step resistance selection technique
Method in brief: (§2)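 Mutants selected by daily broth passage in subinhibitory drug in cation-adjusted Mueller-Hinton broth with 5% lysed horse blood. Stability was tested by 10 daily passages on blood agar without antibiotic, then macrodilution MIC.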

Streptococcus pneumoniae [6] = experiment: Antimicrobial activity against drug-resistant Streptococcus pneumoniae isolate 3676 after 44 passages with clarithromycin measured after 10 antibiotic-free subculture by multi-step resistance selection technique
Streptococcus pneumoniae [7] = experiment: Antimicrobial activity against drug-resistant Streptococcus pneumoniae isolate 1635 after 14 passages with azithromycin measured after 10 antibiotic-free subculture by multi-step resistance selection technique; method in brief: as §2
Streptococcus pneumoniae [8] = experiment: Antimicrobial activity against drug-resistant Streptococcus pneumoniae isolate 3274 after 50 passages by multi-step resistance selection technique
Method in brief: (§3)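 Daily serial passage in subinhibitory drug levels in 1 ml cation-adjusted Mueller-Hinton broth with 5% lysed horse blood; fresh broth for tigecycline. Each day, 10 μl were taken from the tube one to two dilutions below the MIC whose turbidity matched the growth control, and used to set the next MIC. MIC by macrodilution.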

Streptococcus pneumoniae [9] = experiment: Antimicrobial activity against drug-resistant Streptococcus pneumoniae isolate 3413 after 50 passages by multi-step resistance selection technique; method in brief: as §3
Streptococcus pneumoniae [10] = experiment: Antimicrobial activity against drug-resistant Streptococcus pneumoniae isolate 2527 after 50 passages by multi-step resistance selection technique; method in brief: as §1
Streptococcus pneumoniae [11] = experiment: Antimicrobial activity against drug-resistant Streptococcus pneumoniae isolate 3665 by NCCLS M7-A7 method
Streptococcus pneumoniae [12] = experiment: Antimicrobial activity against drug-resistant Streptococcus pneumoniae isolate 24 by NCCLS M7-A7 method
Streptococcus pneumoniae [13] = experiment: Antimicrobial activity against drug-resistant Streptococcus pneumoniae isolate 2527 after 14 passages with gemifloxacin measured after 10 antibiotic-free subculture by multi-step resistance selection technique; method in brief: as §2
Streptococcus pneumoniae [14] = experiment: Antimicrobial activity against drug-resistant Streptococcus pneumoniae isolate 3243 after 33 passages with azithromycin measured after 10 antibiotic-free subculture by multi-step resistance selection technique; method in brief: as §2
Streptococcus pneumoniae [15] = experiment: Antimicrobial activity against drug-resistant Streptococcus pneumoniae isolate 1635 by NCCLS M7-A7 method
Streptococcus pneumoniae [16] = experiment: Antimicrobial activity against drug-resistant Streptococcus pneumoniae isolate 1076 by NCCLS M7-A7 method
Streptococcus pneumoniae [17] = experiment: Antimicrobial activity against drug-resistant Streptococcus pneumoniae isolate 1635 after 50 passages by multi-step resistance selection technique; method in brief: as §3
Streptococcus pneumoniae [18] = experiment: Antimicrobial activity against drug-resistant Streptococcus pneumoniae isolate 3676 after 14 passages with Telithromycin measured after 10 antibiotic-free subculture by multi-step resistance selection technique
Streptococcus pneumoniae [19] = experiment: Antimicrobial activity against drug-resistant Streptococcus pneumoniae isolate 3413 after 30 passages with Telithromycin measured after 10 antibiotic-free subculture by multi-step resistance selection technique; method in brief: as §2
Streptococcus pneumoniae [20] = experiment: Antimicrobial activity against drug-resistant Streptococcus pneumoniae isolate 3274 by NCCLS M7-A7 method
Streptococcus pneumoniae [21] = experiment: Antimicrobial activity against drug-resistant Streptococcus pneumoniae isolate 3413 by NCCLS M7-A7 method
Streptococcus pneumoniae [22] = experiment: Antimicrobial activity against drug-resistant Streptococcus pneumoniae isolate 2527 by NCCLS M7-A7 method
Streptococcus pneumoniae [23] = experiment: Antimicrobial activity against drug-resistant Streptococcus pneumoniae isolate 37 after 14 passages with Telithromycin measured after 10 antibiotic-free subculture by multi-step resistance selection technique
Streptococcus pneumoniae [24] = experiment: Antimicrobial activity against drug-resistant Streptococcus pneumoniae isolate 3009 after 19 passages with moxifloxacin measured after 10 antibiotic-free subculture by multi-step resistance selection technique; method in brief: as §2
Streptococcus pneumoniae [25] = experiment: Antimicrobial activity against drug-resistant Streptococcus pneumoniae isolate 3665 after 50 passages by multi-step resistance selection technique
Method in brief: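 Daily serial passage in broth at subinhibitory drug levels: 1 ml cation-adjusted Mueller-Hinton broth with 5% lysed horse blood; fresh broth for tigecycline. Each day 10 μl inoculum taken from the tube one to two dilutions below MIC matching growth-control turbidity, used to set next MIC. Continued until ≥8-fold MIC rise, minimum 14, maximum 50 passages; MIC read by macrodilution.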

Streptococcus pneumoniae [26] = experiment: Antimicrobial activity against drug-resistant Streptococcus pneumoniae isolate 3243 after 29 passages with Telithromycin measured after 10 antibiotic-free subculture by multi-step resistance selection technique; method in brief: as §2
Streptococcus pneumoniae [27] = experiment: Antimicrobial activity against drug-resistant Streptococcus pneumoniae isolate 1635 after 14 passages with clindamycin measured after 10 antibiotic-free subculture by multi-step resistance selection technique
Streptococcus pneumoniae [28] = experiment: Antimicrobial activity against drug-resistant Streptococcus pneumoniae isolate 1077 by NCCLS M7-A7 method
Streptococcus pneumoniae [29] = experiment: Antimicrobial activity against drug-resistant Streptococcus pneumoniae isolate 1076 after 50 passages by multi-step resistance selection technique; method in brief: as §1
Streptococcus pneumoniae [30] = experiment: Antimicrobial activity against drug-resistant Streptococcus pneumoniae isolate 1077 after 29 passages with azithromycin measured after 10 antibiotic-free subculture by multi-step resistance selection technique; method in brief: as §2
Streptococcus pneumoniae [31] = experiment: Antimicrobial activity against drug-resistant Streptococcus pneumoniae isolate 3009 by NCCLS M7-A7 method
Streptococcus pneumoniae [32] = experiment: Antimicrobial activity against drug-resistant Streptococcus pneumoniae isolate 3676 by NCCLS M7-A7 method
Streptococcus pneumoniae [33] = experiment: Antimicrobial activity against drug-resistant Streptococcus pneumoniae isolate 37 by NCCLS M7-A7 method
Streptococcus pneumoniae [34] = experiment: Antimicrobial activity against drug-resistant Streptococcus pneumoniae isolate 3665 after 26 passages with clarithromycin measured after 10 antibiotic-free subculture by multi-step resistance selection technique
Streptococcus pneumoniae [35] = experiment: Antimicrobial activity against drug-resistant Streptococcus pneumoniae isolate 1077 after 50 passages by multi-step resistance selection technique; method in brief: as §3
Streptococcus pneumoniae [36] = experiment: Antimicrobial activity against drug-resistant Streptococcus pneumoniae isolate 3676 after 50 passages with moxifloxacin measured after 10 antibiotic-free subculture by multi-step resistance selection technique
Streptococcus pneumoniae [37] = experiment: Antimicrobial activity against drug-resistant Streptococcus pneumoniae isolate 1076 after 35 passages with moxifloxacin measured after 10 antibiotic-free subculture by multi-step resistance selection technique; method in brief: as §2
Streptococcus pneumoniae [38] = experiment: Antimicrobial activity against drug-resistant Streptococcus pneumoniae isolate 2527 after 20 passages with azithromycin measured after 10 antibiotic-free subculture by multi-step resistance selection technique; method in brief: as §2

Measured: MIC

C[C@@H](O)[C@H]1C(=O)N2C(C(=O)O)=C(SCCNC=N)C[C@H]12 [IMIPENEM ANHYDROUS]
0.03 µg/mL: Streptococcus pneumoniae [4] | Streptococcus pneumoniae [8] | Streptococcus pneumoniae [11] | Streptococcus pneumoniae [14] | Streptococcus pneumoniae [34] | Streptococcus pneumoniae [36]
0.06 µg/mL: Streptococcus pneumoniae [9]
0.016 µg/mL: Streptococcus pneumoniae [6] | Streptococcus pneumoniae [20] | Streptococcus pneumoniae [25] | Streptococcus pneumoniae [26] | Streptococcus pneumoniae [32]
0.002 µg/mL: Streptococcus pneumoniae [2] | Streptococcus pneumoniae [7] | Streptococcus pneumoniae [15] | Streptococcus pneumoniae [17] | Streptococcus pneumoniae [27]
0.25 µg/mL: Streptococcus pneumoniae [5] | Streptococcus pneumoniae [10] | Streptococcus pneumoniae [22] | Streptococcus pneumoniae [23]
0.5 µg/mL: Streptococcus pneumoniae [12] | Streptococcus pneumoniae [33] | Streptococcus pneumoniae [38]
0.004 µg/mL: Streptococcus pneumoniae [3]
0.125 µg/mL: Streptococcus pneumoniae [13] | Streptococcus pneumoniae [19] | Streptococcus pneumoniae [21]
0.008 µg/mL: Streptococcus pneumoniae [1] | Streptococcus pneumoniae [16] | Streptococcus pneumoniae [18] | Streptococcus pneumoniae [24] | Streptococcus pneumoniae [28] | Streptococcus pneumoniae [29] | Streptococcus pneumoniae [30] | Streptococcus pneumoniae [31] | Streptococcus pneumoniae [35] | Streptococcus pneumoniae [37]
